High-throughput results deposited in PubChem BioAssay by several laboratories.
STAT3 act – IL-6 driven STAT3 reporter potentiators, primary screen, U3A cells, luciferase, luminescence, MLSCN library; actives 0.91% (n = 190,000); activation (% of control), % at 5.6 µM; AID 871, 2007; IL-6 STAT3-luciferase reporter; 100% = signal with IL-6 EC80 alone;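 active = activation above the screen-wide mean of compound activation plus 3 SD, cut at about 130% in these data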;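 note: 0% = background luminescence of wells with medium and substrate only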
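Test system: Human STAT1-deficient U3A cells with stable STAT3-luciferase reporter | Also added: Interleukin-6, 33 ng/mL | Timing: Compound pre-incubation 1 h before IL-6, then 6 h stimulation at 37 °C | Technique: Luciferase reporter luminescence | Read-out: Percent of IL-6-only median luminescence | Benchmarks: IL-6-only wells as 100% reference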
STAT3 inh – IL-6 driven STAT3 reporter inhibitors, primary screen, U3A cells, luciferase, luminescence, MLSCN library; IL-6 STAT3-luciferase reporter; host cell line lacks STAT1; inhibition, % at 5.5 µM; actives 0.89% (n = 190,000); AID 862, 2007;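 active = inhibition above the mean inhibition across all screened compounds plus 3 SD, cut at about 44% in these data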;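 note: 0% = DMSO only wells and 100% = 100 µM nifuroxazide control wells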
NF-kB expr up – activators of NF-kB expression in neurons, primary screen, cell-based, HTS | AID 1239, 2008 | fold change at 12.5 µM | human neuronal cells, NF-kB reporter expression; hits give high values | actives 1.6% (n = 190,000); in the data active = fold change above about 3.3
STAT1 blocker – STAT1 signaling inhibitors, primary screen, cell-based, HTS, luciferase reporter; NIH 3T3 STAT1-luciferase reporter, IFN-gamma, luminescence; inhibition, % at 5.5 µM; actives 0.35% (n = 200,000);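 active = inhibition above a set limit, the mean inhibition across all tested compounds plus 3 SD, cut at about 34% in these data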;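 note: 0% = IFN-gamma with DMSO and 100% = IFN-gamma with 300 µM nifuroxazide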
APP 5'UTR act – activators of APP 5'UTR luciferase reporter, primary screen, SH-SY5Y cells | activation, % at 2 µM | SH-SY5Y APP 5'UTR luciferase reporter, luminescence; zero percent = DMSO vehicle wells | actives 1% (n = 190,000);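 active = activation above a set limit, based on mean plus 3 SD of controls, cut at about 140% in these data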
STAT1 act – STAT1 signaling activators, primary screen, cell-based, HTS, luciferase reporter; actives 2.6% (n = 200,000); activation (% of control), % at 5.5 µM; NIH 3T3 STAT1-luciferase reporter, IFN-gamma, luminescence; 100% = IFN-gamma alone, no compound;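 active = activation above the screen-wide mean activation plus 3 SD, cut at about 130% in these data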;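 note: raw ratio to IFN-gamma control signal so 100% means no change and 0% no light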
STAT1 activ conf – STAT1 signaling activators, confirmation, cell-based, HTS, luciferase reporter; shares compounds with STAT1 act; NIH 3T3 STAT1-luciferase reporter, IFN-gamma potentiation, luminescence; 100% = IFN-gamma EC80 alone, no compound; activation (% of control), % at 5.7 µM; actives 97% (n = 1,200); AID 1262, 2008;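 active = activation above a set limit carried over from the earlier primary STAT1 screen, cut at about 140% in these data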;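 note: simple ratio to median IFN-gamma plus DMSO wells so 0% means no light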
NFkB act – NF-kB reporter activators, TNF-alpha stimulated, counter-screen for STAT1 activator project, cell-based, HEK293T, luciferase luminescence; shares compounds with STAT1 act; 100% = TNF-alpha with vehicle only; activation (% of control), % at 5.7 µM; AID 1306, 2008; actives 43% (n = 1,200);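 active = activation above the mean of solvent-only control wells plus 3 SD, set per campaign, cut at about 130% in these data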;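 note: TNF-alpha given at a submaximal dose yielding about 80% of full reporter signal; values are well signal over median control so 100% means no change and 0% no light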
STAT3 act STAT1c – STAT3 reporter activation by STAT1 hits, confirmation, counter-screen for STAT1 activator project, U3A cells, luciferase, luminescence. shares compounds with STAT1 act. IL-6; cells lack STAT1; 100 = IL-6 alone, no compound effect. activation (% of control), % at 5.7 µM. actives 46% (n = 1,200). AID 1316, 2008;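 active = activation above the solvent-only control well mean plus 3 SD, set per plate batch, cut at about 110% in these data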;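 note: 0% = no luminescence and 100% = median IL-6 plus DMSO wells; higher means more STAT3 reporter activation so hits are non-selective activators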
* hit, by the source's call; . = no result given. Most compounds without a hit are left out; they make up all but 5.1% or so of the library.

SMILES	STAT3 act	STAT3 inh	NF-kB expr up	STAT1 blocker	APP 5'UTR act	STAT1 act	STAT1 activ conf	NFkB act	STAT3 act STAT1c
O=C(NCc1ccccc1)c1c[nH]c2cc3c(cc2c1=O)OCCO3	115	-14	3.5*	-84	89	178*	190*	140*	126*
COc1ccc(-c2noc(Cc3cccs3)n2)cc1	95	17	3.9*	-69	96	162*	181*	138*	104
O=C(NCc1ccccc1)C(c1ccc(F)cc1)N(Cc1ccc2c(c1)OCO2)C(=O)Cn1nnc(-c2cccs2)n1 (stereo not drawn)	101	0	1.1	2	-8	99	.	.	.
Cc1ccc(OCCCCn2cnc3ccccc32)cc1	82	26	1.3	17	9	82	.	.	.
CCc1ccc(NC(=O)c2ccc3ncsc3c2)cc1	110	-11	6.4*	-70	152*	162*	203*	138*	105
CCCn1c2c(c(O)c(C(=O)NC)c1=O)CCCC2	107	-4	1.1	7	4	93	.	.	.
COc1ccc(Cn2c(C3CC3)nc3ccc(NC(C)=O)cc3c2=O)cc1	118	-12	4.3*	-75	142*	169*	213*	143*	134*
CCCOc1ccc(C(=O)Nn2c(C)nc3ccccc3c2=O)cc1	104	-3	1.5	0	-6	100	.	.	.
CCOc1ccc(CN2CCN(Cc3[nH]c4ccc(OC)cc4c3C)CC2CCO)cc1 (stereo not drawn)	113	-8	0.86	0	2	100	.	.	.
Cc1[nH]n(C(N)=S)c(=O)c1N=Nc1ccc2ccccc2c1	128	-30	5.9*	-78	134	172*	208*	123	146*
O=C1N/C(=C\c2ccc(O)cc2)C(=O)c2ccccc21	88	22	0.91	25	20	78	.	.	.
Cc1nc(N)sc1-c1csc(N(C)c2ccc(O)cc2)n1	106	0	0.52	-9	64	108	.	.	.
O=C(CSc1nc2ccccc2o1)c1ccc2c(c1)OCCO2	110	-12	1.5	-4	15	104	.	.	.
Cc1c(C(=O)N2CCc3ccccc32)oc2ccccc12	107	-5	8.2*	-62	156*	155*	217*	141*	150*
Cc1ccc2nc(-c3ccc(NC(=O)CN(c4ccccc4C)S(C)(=O)=O)cc3)sc2c1	110	-7	3.9*	-59	195*	153*	218*	130	109
CCCNc1nc2c(c(=O)[nH]c(=O)n2C)n1Cc1ccc(F)cc1	109	-6	0.88	7	-3	94	.	.	.
CNCc1ccccc1Sc1cc(O)ccc1O	95	2	1.1	10	4	90	.	.	.
N/C(=N\OC(=O)c1ccco1)c1ccc(Br)cc1	90	16	3.7*	-67	173*	162*	158*	123	102
COc1ccc(/C=N/Nc2ncc(Br)cn2)c(OC)c1	85	20	3.7*	-73	42	165*	204*	134*	114*
CC(=O)c1cc(NC(=O)c2ccc(Cl)cc2)c(=O)oc1/C=C/N(C)C	103	3	1.2	-1	11	101	.	.	.
Cc1ccccc1-n1ccnc1SCC(=O)NCc1ccco1	97	6	1.3	-6	-11	104	.	.	.
OCCNCc1cc(Br)ccc1OCc1ccc(Cl)cc1Cl	117	-14	1.2	6	.	94	.	.	.
CC(O)C(NS(=O)(=O)c1ccc(Cl)cc1)C(=O)OCC(=O)c1c[nH]c2ccccc12 (stereo not drawn)	123	-19	.	18	5	83	.	.	.
Cc1ccc(CC2S/C(=C(/C#N)C(=O)NCc3ccco3)N(c3ccccc3)C2=O)cc1 (stereo not drawn)	96	14	1	0	4	100	.	.	.
COC(=O)c1ccc(N=NNc2cccc(Br)c2)cc1	114	-19	3.3*	-58	61	152*	224*	134*	129*
SMILES	STAT3 act	STAT3 inh	NF-kB expr up	STAT1 blocker	APP 5'UTR act	STAT1 act	STAT1 activ conf	NFkB act	STAT3 act STAT1c
O=C(Nc1ccc2c(c1)OCCO2)c1cccc2nc3ccccc3nc12	79	34	0.52	-8	-46	107	.	.	.
Cc1ccc(-c2nnc(CCC(=O)N(C)Cc3nccs3)o2)s1	100	3	2.4	-20	10	117	.	.	.
O=C(Nc1ccc(NC(=O)c2ccccn2)cc1)C(=O)Nc1ccc2c(c1)OCCO2	93	13	0.95	-15	-2	116	.	.	.
COc1ccc(Nc2oc(-c3ccc(Cl)cc3)nc2C#N)cc1	109	-6	3.3*	-81	14	174*	208*	135*	124*
CCCC(=O)n1nc(-c2ccc(Cl)cc2)nc1SC	89	16	1.8	-11	38	110	.	.	.
COc1cccc(NC(=O)CCNC(=O)c2ccccc2Cl)c1	103	-3	1.2	-2	-5	103	.	.	.
CCc1ccc(S(=O)(=O)Nc2cc(SCC(=O)O)c(O)c3ccccc23)cc1	109	-6	0.69	-2	-6	100	.	.	.
C(=C\c1nc(-c2ccccc2)no1)/c1ccccc1	82	24	8.6*	-60	135*	154*	207*	121	101
c1ccc(Nc2nc(-c3ccccn3)cs2)cc1	108	-10	7.5*	-63	205*	158*	226*	150*	126*
CN(C)S(=O)(=O)c1ccc(C(=O)NCc2ccco2)cc1	103	0	0.95	-6	5	104	.	.	.
CCOc1ccc(OCC)c(NC(=O)CN2CCN(C(=O)c3ccco3)CC2)c1	102	1	0.87	1	7	99	.	.	.
CC1(C)C(=O)OC(c2cccs2)C2(CCCCC2)C1=O (stereo not drawn)	107	-1	1.2	4	13	97	.	.	.
Cc1c(NC(=O)CSc2nnnn2Cc2ccccc2)c(=O)n(-c2ccccc2)n1C	100	2	1.1	7	3	93	.	.	.
Cc1ccc(/C(N)=N/OC(=O)c2cccs2)cc1	93	8	1.1	-72	.	164*	188*	142*	116*
